The source of these data is ChEMBL document CHEMBL3785003, “Di- and Triterpenoids from the Leaves of Casearia balansae and Neurite Outgrowth Promoting Effects of PC12 Cells” (J Nat Prod, 2016).

Assay [1] deals with PC-12. Put plainly: Induction of NGF-mediated neutrite outgrowth of rat PC12 cells after 96 hrs by phase contrast microscopic analysis. It is filed as functional, cell-based. The settings on record: for EC50: PC-12, 96 h. The method in brief: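 PC12 cells grown at 37 °C in DMEM with 5% heat-inactivated FBS and 5% horse serum, dissociated with 1 mM EGTA in PBS, seeded on poly-L-lysine (3 × 10^4 cells/well). After 24 h, switched to 1% FBS/1% HS medium with NGF 20 ng/mL plus test concentrations. Scored as % neurite-bearing cells; EC50 by regression; triplicate.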

Assay [2] has as its system PC-12. Put plainly: Induction of neutrite outgrowth of rat PC12 cells after 96 hrs in absence of NGF by phase contrast microscopic analysis. It is filed as functional, cell-based. An outline of the steps:
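Poly-L-lysine-seeded PC12 cells (3 × 10^4 cells/well) in 1% FBS/1% horse serum test medium with graded compound concentrations for 96 h. Neurites at least one cell-body diameter counted as neurite-bearing under phase contrast. At least 100 cells per field, three fields per well, six wells per sample. Result expressed as percentage of total cells.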

Structures are written as SMILES. Activity calls are given as the source filed them. No cut-off for these calls is given here.

For `CC(=O)[C@H]1CC[C@@]2(C)[C@@H]3CC=C4[C@@H](C[C@H](O)C(=O)C4(C)C)[C@]3(C)C(=O)C[C@]12C`, the EC50 in the assay on PC-12 [1] was more than 50 µM. Still for that read-out and setting: then `C=CC(=C)CC[C@]1(C)[C@H](C)C[C@H](OC)[C@@]23C(=C[C@@H](O)C[C@@H]12)[C@@H](OC)O[C@H]3OC`, with 5.4 µM. On the same count and under the same terms, then `C=CC(=C)CC[C@]1(C)[C@H](C)C[C@H](OC)[C@@]23C(=C[C@@H](OC(C)=O)C[C@@H]12)[C@@H](OC(=O)CCC)O[C@@H]3OC(C)=O`, with 5.2 µM. The same measure, in the same setting: then `C=C(C)[C@@H](C)C[C@@H](O)[C@@H](C)[C@H]1CC[C@@]2(C)[C@@H]3CCC4=C(C[C@]35O[C@@H]5C[C@]12C)C(=O)C[C@H](O)C4(C)C`, with more than 50 µM; and `C=CC(=C)CC[C@]1(C)[C@H](C)C[C@H](OC)[C@@]23C(=C[C@@H](O)C[C@@H]12)[C@@H](OC)O[C@H]3OC(C)=O`, with 8.3 µM; and `CC(C)=CCC[C@](C)(O)[C@H]1CC[C@@]2(C)[C@@H]3CC=C4[C@@H](C[C@H](O)C(=O)C4(C)C)[C@]3(C)C(=O)C[C@]12C`, with 10 µM. Turning to `C=CC(=C)CC[C@]1(C)[C@H](C)C[C@H](OC)[C@@]23C(=C[C@H](O)C[C@@H]12)[C@@H](OC)O[C@@H]3OC(C)=O`, the half-maximal effective concentration (EC50) with PC-12 [1] is 2.9 µM. As for `CC(C)=CCC(=O)[C@](C)(O)[C@H]1CC[C@@]2(C)[C@@H]3CC=C4[C@@H](C[C@H](O)C(=O)C4(C)C)[C@]3(C)C(=O)C[C@]12C`, the outcome in the assay with PC-12 [1] and with PC-12 [2] was inactive.

`CC(C)=CCC[C@](C)(O)[C@H]1CC[C@@]2(C)[C@@H]3CC=C4[C@@H](CCC(=O)C4(C)C)[C@]3(C)C(=O)C[C@]12C` displayed an EC50 with PC-12 [1] of more than 50 µM. Compound `CC(C)(O)/C=C/C(=O)[C@](C)(O)[C@H]1CC[C@@]2(C)[C@@H]3CC=C4[C@@H](C[C@H](O)C(=O)C4(C)C)[C@]3(C)C(=O)C[C@]12C` displayed an EC50 with PC-12 [1] of more than 50 µM.
